Reference: ChEMBL document CHEMBL1142150, “Inhibitors of nonhousekeeping functions of the apicoplast defy delayed death in Plasmodium falciparum” (Antimicrob Agents Chemother, 2007)
Values after ≈ are worked out from the molar mass of the structure shown. Active and inactive are the calls of the source. The rule behind the calls is not given here.

Experiments:
Plasmodium falciparum [1] = assay: Inhibition of Plasmodium falciparum FCK2 growth as [3H]hypoxanthine uptake after 96 hrs; format: functional, organism-based
Method in brief: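 Ring-synchronized FCK2 at 2 to 3% hematocrit, 1 to 2% initial parasitemia, exposed to a range of inhibitor concentrations for the first 48 h only, in duplicate. [3H]hypoxanthine then added for a further 48 h, followed by harvest and scintillation counting. IC50/MIC90 from nonlinear fit of parasitemia relative to untreated (100%) against log concentration.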

Plasmodium falciparum [2] = assay: Inhibition of Plasmodium falciparum FCK2 growth as [3H]hypoxanthine uptake after 48 hrs; format: functional, organism-based
Method in brief: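 Ring-synchronized FCK2 in human O+ erythrocytes, 2 to 3% hematocrit, 1 to 2% initial parasitemia. Cultured 48 h with [3H]hypoxanthine and a range of inhibitor concentrations, inhibitor refreshed in new medium every 24 h, in duplicate. Cells harvested onto glass fibre filters for scintillation counting. IC50/MIC90 from nonlinear fit of parasitemia relative to untreated (100%) against log concentration.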

Plasmodium falciparum [3] = assay: Reduction in Plasmodium falciparum FCK2 in human erythrocyte culture after 48 hrs; format: functional, organism-based
Method in brief: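 FCK2 synchronized with sorbitol, at ring stage, in O+ erythrocytes (2–3% hematocrit, 1–2% parasitemia). Cells were exposed to an inhibitor dilution series with [3H]hypoxanthine for 48 h, with fresh inhibitor every 24 h, in duplicate. Harvested onto glass-fiber filters for scintillation counting. Parasitemia was taken relative to untreated (100%), and IC50/MIC90 were fitted by nonlinear regression against log concentration.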

Plasmodium falciparum [4] = assay: Decrease in Plasmodium falciparum FCK2 in erythrocytes at 50 uM after 84 hrs; format: functional, organism-based
Method in brief: (§1)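 Ring-stage synchronized FCK2 in human O+ erythrocytes at 10% hematocrit and 3% starting parasitemia, with medium changed every 24 h. Inhibitor was present either throughout (96 h) or for the first 48 h only, in triplicate. Giemsa thin smears were read every 12 h, counting at least 10 fields of about 200 cells. Parasitemia is infected RBC over total RBC; parasites lacking an intact membrane or stained cytoplasm were scored dead.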

Plasmodium falciparum [5] = assay: Reduction in Plasmodium falciparum FCK2 in human blood cell culture after 96 hrs; format: functional; design: scale not given: the % may be the effect or the level left
Method in brief: (§2)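 Ring-stage synchronized FCK2 (2–3% hematocrit, 1–2% parasitemia) was treated with an inhibitor dilution series for the first 48 h only, in duplicate. [3H]hypoxanthine was then added for a further 48 h (96 h total) before filter harvest and scintillation counting. Percent parasitemia was set relative to untreated controls, and IC50/MIC90 were fitted by nonlinear regression against log concentration.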

Plasmodium falciparum [6] = assay: Reduced apicoplast DNA/nuclear DNA ratio in Plasmodium falciparum FCK2 at 100 uM after 72 hrs by competitive PCR; format: functional
Method in brief: (§3)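 FCK2 cultures were treated for 72 h, then saponin-lysed, and genomic DNA was kit-purified. Competitive PCR for eftu (apicoplast) and fabI (nuclear) used deletion-mutant plasmid standards diluted in calf thymus DNA, run for 25 cycles at 95/50/72°C. Products were quantified by ethidium-stained gel densitometry, and copy number was taken at equal band intensity. Groups were compared by two-tailed Student t test.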

Plasmodium falciparum [7] = assay: Inhibition of Plasmodium falciparum FCK2 second cycle growth in erythrocytes at 48 hrs; format: functional, organism-based; method in brief: as §2
Plasmodium falciparum [8] = assay: Reduced apicoplast DNA/nuclear DNA ratio in Plasmodium falciparum FCK2 at 1 mM after 72 hrs by competitive PCR; format: functional, organism-based; method in brief: as §3
Plasmodium falciparum [9] = assay: Decrease in Plasmodium falciparum FCK2 in erythrocytes at 5 uM after 84 hrs; format: functional, organism-based; method in brief: as §1
Plasmodium falciparum [10] = assay: Reduced apicoplast DNA/nuclear DNA ratio in Plasmodium falciparum FCK2 at 100 nM after 72 hrs by competitive PCR; format: functional, organism-based
Plasmodium falciparum [11] = assay: Reduced apicoplast DNA/nuclear DNA ratio in Plasmodium falciparum FCK2 at 25 uM after 72 hrs by competitive PCR; format: functional, organism-based
Plasmodium falciparum [12] = assay: Reduced apicoplast genome copy number in Plasmodium falciparum FCK2 after 48 hrs; format: functional
Plasmodium falciparum [13] = assay: Inhibition of fatty acid biosynthesis in Plasmodium falciparum FCK2 as decreased [1,2-14C]acetate uptake at 10 uM after 2 hrs; format: functional, organism-based
Plasmodium falciparum [14] = assay: Reduced apicoplast genome copy number in Plasmodium falciparum FCK2 after 96 hrs; format: functional
Plasmodium falciparum [15] = assay: Reduced apicoplast DNA/nuclear DNA ratio in Plasmodium falciparum FCK2 at 10 uM after 72 hrs by competitive PCR; format: functional
Plasmodium falciparum [16] = assay: Inhibition of fatty acid biosynthesis in Plasmodium falciparum FCK2 as [1,2-14C]acetate uptake during first asexual cycle at 10 uM after 24 hrs; format: functional, organism-based
Plasmodium falciparum [17] = assay: Reduced apicoplast DNA/nuclear DNA ratio in Plasmodium falciparum FCK2 at 500 uM after 72 hrs by competitive PCR; format: functional, organism-based

| Structure (SMILES) | IC50 (Plasmodium falciparum [1]) | MIC90 (Plasmodium falciparum [1]) | IC50 (Plasmodium falciparum [2]) | MIC90 (Plasmodium falciparum [2]) | further results |
| --- | --- | --- | --- | --- | --- |
| C[C@@H]1C[C@H]2O[C@@H]2/C=C\C=C\C(=O)Cc2c(Cl)c(O)cc(O)c2C(=O)O1 [RADICICOL] | 5.6 µM | 60.2 µM (≈ 22 µg/mL) | 7.2 µM | 46.8 µM (≈ 17.1 µg/mL) | – |
| O=C(N[C@H](CO)[C@H](O)c1ccc([N+](=O)[O-])cc1)C(Cl)Cl [CHLORAMPHENICOL] | 11.2 µM | 190 µM (≈ 61.6 µg/mL) | 417 µM | 1020 µM (≈ 331 µg/mL) | Activity (Plasmodium falciparum [3]): inactive; Activity (Plasmodium falciparum [4]): inactive; Activity (Plasmodium falciparum [5]): 10% |
| CN(C)[C@@H]1C(O)=C(C(N)=O)C(=O)[C@@]2(O)C(O)=C3C(=O)c4c(O)cccc4[C@@](C)(O)[C@H]3C[C@@H]12 [TETRACYCLINE] | 2.19 µM | 26.9 µM (≈ 12 µg/mL) | 135 µM | 562 µM (≈ 250 µg/mL) | Activity (Plasmodium falciparum [6]): 0.1; Activity (Plasmodium falciparum [3]): inactive; Activity (Plasmodium falciparum [4]): Active; Activity (Plasmodium falciparum [7]): Active; Activity (Plasmodium falciparum [5]): 10% |
| CC(=O)CC(=O)CCC(=O)O [SUCCINYLACETONE] | 17400 µM | 51300 µM (≈ 8110 µg/mL) | 17800 µM | 58900 µM (≈ 9310 µg/mL) | Activity (Plasmodium falciparum [8]): inactive |
| CO[C@H]1/C=C/O[C@@]2(C)Oc3c(C)c(O)c4c(O)c(c(/C=N/N5CCN(C)CC5)c(O)c4c3C2=O)NC(=O)/C(C)=C\C=C\[C@H](C)[C@H](O)[C@@H](C)[C@@H](O)[C@@H](C)[C@H](OC(C)=O)[C@@H]1C [RIFAMPIN] | 0.19 µM | 2 µM (≈ 1.65 µg/mL) | 4.2 µM | 110 µM (≈ 90.2 µg/mL) | Activity (Plasmodium falciparum [3]): inactive; Activity (Plasmodium falciparum [7]): Active; Activity (Plasmodium falciparum [9]): Active; Activity (Plasmodium falciparum [5]): 10% |
| CCN(CC)CCCC(C)Nc1ccnc2cc(Cl)ccc12 (stereo unspecified) [CHLOROQUINE] | – | 0.011 µM (≈ 0.00352 µg/mL) | – | 0.011 µM (≈ 0.00352 µg/mL) | Activity (Plasmodium falciparum [10]): inactive |
| C/C=C/C/C=C/CCC(=O)[C@H]1O[C@H]1C(N)=O [CERULENIN] | 16.9 µM | 52.3 µM (≈ 11.7 µg/mL) | 15.1 µM | 64.9 µM (≈ 14.5 µg/mL) | – |
| CC(Oc1ccc(Oc2cnc3cc(Cl)ccc3n2)cc1)C(=O)O (stereo unspecified) [QUIZALOFOP] | 676 µM | 1950 µM (≈ 672 µg/mL) | 575 µM | 3090 µM (≈ 1070 µg/mL) | – |
| CC(Oc1ccc(Oc2ccc(C(F)(F)F)cn2)cc1)C(=O)O (stereo unspecified) [FLUAZIFOP] | 1480 µM | 5750 µM (≈ 1880 µg/mL) | 1550 µM | 6920 µM (≈ 2260 µg/mL) | – |
| C[C@@H]1C[C@@H]([C@H](O)CC2CC(=O)NC(=O)C2)C(=O)[C@@H](C)C1 [CYCLOHEXIMIDE] | 0.1 µM | 0.48 µM (≈ 0.135 µg/mL) | 0.15 µM | 0.73 µM (≈ 0.205 µg/mL) | Activity (Plasmodium falciparum [10]): inactive |
| Oc1ccc(Cl)cc1Oc1ccc(Cl)c2cccnc12 | – | – | – | – | Activity (Plasmodium falciparum [11]): inactive |
| O=C(O)c1cc(Oc2ccc(C(F)(F)F)cc2Cl)ccc1[N+](=O)[O-] [ACIFLUORFEN] | 457 µM | 692 µM (≈ 250 µg/mL) | 525 µM | 871 µM (≈ 315 µg/mL) | – |
| Oc1cc(Cl)ccc1Oc1ccc(Cl)cc1Cl [TRICLOSAN] | 1.2 µM | 10.2 µM (≈ 2.95 µg/mL) | 1.1 µM | 15.8 µM (≈ 4.57 µg/mL) | Activity (Plasmodium falciparum [12]): inactive; Activity (Plasmodium falciparum [13]): Active; Activity (Plasmodium falciparum [14]): inactive |
| CCC[C@@H]1C[C@@H](C(=O)N[C@@H]([C@H]2O[C@H](SC)[C@H](O)[C@@H](O)[C@H]2O)[C@H](C)Cl)N(C)C1 [CLINDAMYCIN] | 0.0013 µM | 6 µM (≈ 2.55 µg/mL) | 288 µM | 537 µM (≈ 228 µg/mL) | Activity (Plasmodium falciparum [3]): inactive; Activity (Plasmodium falciparum [12]): 0.65; Activity (Plasmodium falciparum [9]): inactive; Activity (Plasmodium falciparum [15]): 0.4; Activity (Plasmodium falciparum [16]): inactive; Activity (Plasmodium falciparum [14]): 0.42; Activity (Plasmodium falciparum [5]): 10% |
| CC(Oc1ccc(Oc2ncc(C(F)(F)F)cc2Cl)cc1)C(=O)O (stereo unspecified) [HALOXYFOP] | 97.7 µM | 346 µM (≈ 125 µg/mL) | 107 µM | 346 µM (≈ 125 µg/mL) | Activity (Plasmodium falciparum [17]): inactive |
